The nature of experiment [1]: Evaluated for its concentration at which 50% of maximal stimulation of phosphoinositide turnover was observed. It counts as functional, Mus musculus. Summed up: (§1)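 Swiss 3T3 mouse fibroblasts with FP receptors, confluent, labelled 24-30 h at 37 °C with 1.0-1.5 μCi [3H]-myo-inositol in DMEM. Rinsed into DMEM/F-12 with 10 mM LiCl, then agonist or solvent for 60 min at 37 °C, triplicate. Stopped with ice-cold 0.1 M formic acid. Total [3H]IPs isolated on anion-exchange resin and counted.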

Experiment [2] is filed under the species Mus musculus. Briefly: Evaluated for percent maximum response relative to cloprostenol (n=2). Type of experiment: functional. The method in brief: as §1
The species entered for experiment [3] is Mus musculus. In words: Evaluated for percent maximum response relative to cloprostenol (n=11). It counts as functional. The method in brief: as §1
For experiment [4], the species on record is Mus musculus. Briefly: Evaluated for percent maximum response relative to cloprostenol (n = 105). Type of experiment: functional. The method in brief:
as §1

In turn, `O=C(O)CCC/C=C\C[C@@H]1[C@@H](/C=C/[C@@H](O)COc2cccc(Cl)c2)[C@H](O)CC[C@@H]1O` had an EC50 in experiment [1] of 319 nM. For the same compound, the Max response in the experiment listed under Mus musculus [2] came out at 72%.

Consider `CCCCC[C@H](O)/C=C/[C@@H]1[C@@H](C/C=C\CCCC(=O)O)[C@@H](O)C[C@H]1O` [DINOPROST], for which the Max response in the experiment filed under Mus musculus [3] was found to be 91%. This compound also registered an EC50 in experiment [1] of 23 nM.

In experiment [1], `O=C(O)CCC/C=C\C[C@@H]1[C@@H](/C=C/[C@H](O)COc2cccc(Cl)c2)[C@H](O)CC[C@@H]1O` showed a 50% effective concentration (EC50) of 2750 nM. The Max response in the experiment listed under Mus musculus [2] came out at 50%.

The compound `O=C(O)CCC/C=C\CC1C(O)CC(O)C1/C=C/C(O)COc1cccc(Cl)c1` (stereo not drawn) [CLOPROSTENOL] showed a Max response in the experiment filed under Mus musculus [4] of 100%. In experiment [1], this compound showed an EC50 of 1 nM.

The term EC50 denotes the concentration giving half of the maximal effect. Read a low EC50 as a more potent agent.

Source of the values: ChEMBL document CHEMBL1133638, “Synthesis and biological activity of a novel 11a-homo (cyclohexyl) prostaglandin” (J Med Chem, 2000).
